Each block holds one compound with its values, some of them ahead of it.
Key:
[1] = TAOC, total antioxidant capacity; conditions: read-out: TAOC EC50; concentration that results in an absorbance of 0.500
Outline: (§1)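 Cell-free antioxidant assays, with Trolox and ascorbic acid as positive controls. Results are expressed as […] or as Trolox equivalents.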

[2] = test system: RAW 264.7 mouse macrophage cell line; assay type: cell-based; conditions: RAW264.7, 24 h, read-out: NO Production Inhibition (IC50)
Outline: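 NO production inhibition is measured in RAW 264.7 macrophages, with dexamethasone as positive control and the value given as IC50.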

[3] = test system: MDA-MB-231S triple-negative breast cancer cell line; assay: MTT antiproliferative assay, MDA-MB-231S; assay type: cell-based; conditions: 48 h, read-out: IC50, antiproliferative effect
Outline: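 Antiproliferative test on MDA-MB-231S cells with DMSO as negative (vehicle) control and doxorubicin as positive control. Activity is reported as IC50.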

[4] = ORAC, oxygen radical absorbance capacity; conditions: trolox equivalent
Outline: as §1

[5] = HORAC, hydroxyl radical absorbance capacity; conditions: trolox equivalent
Outline: as §1

EC50 [1]: 244 µM
SMILES: O=C1O[C@H]([C@@H](O)CO)C(O)=C1O [ascorbic acid]

SMILES: C[C@@H]1C[C@H]2[C@@H]3CCC4=CC(=O)C=C[C@]4(C)[C@@]3(F)[C@@H](O)C[C@]2(C)[C@@]1(O)C(=O)CO [dexametasone, Dexamethasone]
IC50 [2]: 16.1 ± 1.02 µM

IC50 [3]: 0.07 ± 0.01 µM
SMILES: COc1cccc2c1C(=O)c1c(O)c3c(c(O)c1C2=O)C[C@@](O)(C(=O)CO)C[C@@H]3O[C@H]1C[C@H](N)[C@H](O)[C@H](C)O1 [doxorubicin]

EC50 [1]: 143 µM
SMILES: Cc1c(C)c2c(c(C)c1O)CCC(C)(C(=O)O)O2 (stereo not drawn) [trolox]
ORAC (TE) [4]: 1 TE | HORAC (TE) [5]: 1 TE
